Results reported in ChEMBL document CHEMBL1147722, “Discovery of proline sulfonamides as potent and selective hepatitis C virus NS5b polymerase inhibitors. Evidence for a new NS5b polymerase binding site” (J Med Chem, 2006).

Assays:
[1] = target: RNA-directed RNA polymerase (Hepacivirus hominis, UniProt O39930); test: Inhibition of HCV NS5B RNA dependent RNA polymerase
NS3 = NS3 (Hepatitis C virus, UniProt A3EZJ3); test: Inhibition of HCV helicase; set-up: species or system Hepacivirus hominis
[2] = target: Human immunodeficiency virus type 1 reverse transcriptase (Human immunodeficiency virus 1, UniProt Q72547); test: Inhibition of HIV reverse transcriptase
DNA polymerase beta = DNA polymerase beta (Homo sapiens, UniProt P06746); test: Inhibition of human polymerase beta
[3] = Permeability from apical to basolateral side of the Caco-2 cell; type: ADME, cell-based; conditions: human, read-out: permeability
Vero = test: Cytotoxicity against Vero cell line; type: functional, cell-based; conditions: Chlorocebus sabaeus
Procedure, shortened: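 Cytotoxicity read by MTS assay on actively growing cells: Vero cells for line 1, clone A cells for line 2. IC50 was determined in each assay.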

[4] = Permeability at pH 7.4 by PAMPA assay; type: ADME; conditions: read-out: permeability

Chain of RNA-directed RNA polymerase (O39930 whole entry): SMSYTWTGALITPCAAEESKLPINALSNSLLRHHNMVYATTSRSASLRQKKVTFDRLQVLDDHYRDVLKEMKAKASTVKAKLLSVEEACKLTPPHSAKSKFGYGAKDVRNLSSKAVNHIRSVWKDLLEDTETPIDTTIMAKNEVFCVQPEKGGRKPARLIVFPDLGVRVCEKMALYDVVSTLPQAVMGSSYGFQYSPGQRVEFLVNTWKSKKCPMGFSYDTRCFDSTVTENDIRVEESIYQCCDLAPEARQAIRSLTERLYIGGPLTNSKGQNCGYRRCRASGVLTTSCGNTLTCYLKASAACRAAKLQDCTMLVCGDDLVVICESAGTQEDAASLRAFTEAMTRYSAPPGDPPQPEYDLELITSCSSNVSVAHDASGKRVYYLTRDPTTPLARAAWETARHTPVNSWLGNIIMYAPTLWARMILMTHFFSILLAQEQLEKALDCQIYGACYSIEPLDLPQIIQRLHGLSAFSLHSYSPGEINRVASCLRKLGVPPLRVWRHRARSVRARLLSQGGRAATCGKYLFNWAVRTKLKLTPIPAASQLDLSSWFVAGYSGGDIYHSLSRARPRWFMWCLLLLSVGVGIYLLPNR
Chain of NS3 (A3EZJ3 whole entry): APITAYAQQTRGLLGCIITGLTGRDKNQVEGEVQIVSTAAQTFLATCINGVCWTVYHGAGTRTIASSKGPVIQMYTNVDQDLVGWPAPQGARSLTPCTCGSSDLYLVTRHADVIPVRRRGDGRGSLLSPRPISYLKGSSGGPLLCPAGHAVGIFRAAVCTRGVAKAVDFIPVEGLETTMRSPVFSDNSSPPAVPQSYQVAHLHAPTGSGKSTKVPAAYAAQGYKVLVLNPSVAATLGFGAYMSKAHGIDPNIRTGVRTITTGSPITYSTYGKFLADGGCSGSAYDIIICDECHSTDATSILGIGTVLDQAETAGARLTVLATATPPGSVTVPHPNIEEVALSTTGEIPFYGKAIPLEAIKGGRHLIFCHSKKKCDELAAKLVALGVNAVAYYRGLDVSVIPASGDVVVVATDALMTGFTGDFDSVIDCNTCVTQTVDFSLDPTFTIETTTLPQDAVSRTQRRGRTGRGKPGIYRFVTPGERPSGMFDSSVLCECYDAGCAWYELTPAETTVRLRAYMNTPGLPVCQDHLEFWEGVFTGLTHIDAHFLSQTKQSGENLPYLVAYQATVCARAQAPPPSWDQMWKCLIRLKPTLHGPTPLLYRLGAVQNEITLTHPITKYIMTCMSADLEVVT

SMILES | IC50 [1] | further results
O=C(O)[C@@H]1CCCN1S(=O)(=O)c1cc(Cl)cc(Cl)c1 | > 20 µM | 
Cc1cc(NC(=O)c2ccccc2)c(S(=O)(=O)N2CCC[C@H]2C(=O)O)cc1Cl | > 20 µM | 
Nc1ccccc1S(=O)(=O)N1CCC[C@H]1C(=O)O | > 20 µM | 
O=C(O)[C@@H]1CCCCN1S(=O)(=O)c1cc(Cl)cc(Cl)c1O | 2 µM | 
O=C(O)[C@H]1CCCCN1S(=O)(=O)c1cc(Cl)cc(Cl)c1O | 7.1 µM | 
Cc1cc(S(=O)(=O)N2CCC[C@H]2C(=O)O)c(N)cc1Cl |  | IC50 (NS3): > 75 µM; IC50 [2]: > 100 µM; IC50 (DNA polymerase beta): > 100 µM
O=C(O)[C@@H]1CCCN1S(=O)(=O)c1cc(Cl)c(Cl)c(Cl)c1O | 0.08 µM | Papp A→B [3]: 0.4 ×10⁻⁶ cm/s; IC50 (Vero): > 100 µM; Papp [4]: 0.02 ×10⁻⁶ cm/s
O=S(=O)(c1cc(Cl)cc(Cl)c1O)N1CCC[C@H]1c1nn[nH]n1 | 0.56 µM | 
CC(=O)Nc1cc(C)c(Cl)cc1S(=O)(=O)N1CCC[C@H]1C(=O)O | > 20 µM | 
COC(=O)[C@@H]1CCCN1S(=O)(=O)c1cc(Cl)cc(Cl)c1O | > 20 µM | 
O=S(=O)(c1cc(Cl)cc(Cl)c1O)N1CCCC1 | 4.8 µM | 
N#C[C@@H]1CCCN1S(=O)(=O)c1cc(Cl)cc(Cl)c1O | 1.4 µM | 
O=C(O)C1CSCN1S(=O)(=O)c1cc(Cl)cc(Cl)c1O (single isomer, unassigned; 33) | 0.24 µM | 
O=C(O)C1CSCN1S(=O)(=O)c1cc(Cl)cc(Cl)c1O (single isomer, unassigned; 34) | 1.7 µM | 

The next lines start with results.

IC50 [1] | SMILES | further results
2.1 µM | O=C(O)[C@@H]1CCCN1S(=O)(=O)c1cc(F)cc(Cl)c1O | 
0.77 µM | O=C(O)[C@@H]1CCCN1S(=O)(=O)c1cc(Cl)cc(Cl)c1O | 
5.95 µM | Cc1cc(N)c(S(=O)(=O)N2CCC[C@H]2C(=O)O)cc1Cl | 
0.26 µM | O=C(O)[C@@H]1CCCN1S(=O)(=O)c1cc(Cl)cc(Br)c1O | 
7.9 µM | O=C(O)[C@H]1CCCN1S(=O)(=O)c1cc(Cl)cc(Cl)c1O | 
